Measurements from ChEMBL document CHEMBL3797186, “Single Residue Substitutions That Confer Voltage-Gated Sodium Ion Channel Subtype Selectivity in the NaV1.7 Inhibitory Peptide GpTx-1” (J Med Chem, 2016).
Positions of bridges follow the written chain, without caps; N, C: chain ends. Non-standard residues stand in square brackets, D forms with d. Residues, ends and D or L forms follow the SMILES beside them. Ala(indol-2-yl) = N[C@@H](Cc1cc2ccccc2[nH]1)C(=O)O; 2Pal = N[C@@H](Cc1ccccn1)C(=O)O

Columns and labels:
Type in all cases: cell-based
[1] = target: T1, Sodium channel protein type 5 subunit alpha (Homo sapiens, UniProt Q14524); experiment: Inhibition of human Nav1.5 expressed in HEK293 cells by whole cell patch clamp electrophysiology method
Method in brief: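 Stable HEK293 line expressing human NaV1.5, recorded on the PatchXpress 7000A. Percent inhibition versus concentration was pooled from at least 10 cells, with two to three points per concentration. The pooled set was fitted with a four-parameter Hill equation to give a single IC50 curve.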

[2] = target: T1, Sodium channel protein type 5 subunit alpha; experiment: Inhibition of human Nav1.5 expressed in HEK293 cells assessed as inward peak current by ion-works quattro patch clamp electrophysiology method
Method in brief: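 Stable HEK293 line expressing human NaV1.5, recorded by population patch clamp on the IonWorks Quattro.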

[3] = target: T2, Sodium channel protein type 9 subunit alpha (Homo sapiens, UniProt Q15858); experiment: Inhibition of human Nav1.7 expressed in HEK293 cells by whole cell patch clamp electrophysiology method
[4] = target: T2, Sodium channel protein type 9 subunit alpha; experiment: Inhibition of human Nav1.7 expressed in HEK293 cells assessed as inward peak current by ion-works quattro patch clamp electrophysiology method

T1 sequence (Q14524 whole entry): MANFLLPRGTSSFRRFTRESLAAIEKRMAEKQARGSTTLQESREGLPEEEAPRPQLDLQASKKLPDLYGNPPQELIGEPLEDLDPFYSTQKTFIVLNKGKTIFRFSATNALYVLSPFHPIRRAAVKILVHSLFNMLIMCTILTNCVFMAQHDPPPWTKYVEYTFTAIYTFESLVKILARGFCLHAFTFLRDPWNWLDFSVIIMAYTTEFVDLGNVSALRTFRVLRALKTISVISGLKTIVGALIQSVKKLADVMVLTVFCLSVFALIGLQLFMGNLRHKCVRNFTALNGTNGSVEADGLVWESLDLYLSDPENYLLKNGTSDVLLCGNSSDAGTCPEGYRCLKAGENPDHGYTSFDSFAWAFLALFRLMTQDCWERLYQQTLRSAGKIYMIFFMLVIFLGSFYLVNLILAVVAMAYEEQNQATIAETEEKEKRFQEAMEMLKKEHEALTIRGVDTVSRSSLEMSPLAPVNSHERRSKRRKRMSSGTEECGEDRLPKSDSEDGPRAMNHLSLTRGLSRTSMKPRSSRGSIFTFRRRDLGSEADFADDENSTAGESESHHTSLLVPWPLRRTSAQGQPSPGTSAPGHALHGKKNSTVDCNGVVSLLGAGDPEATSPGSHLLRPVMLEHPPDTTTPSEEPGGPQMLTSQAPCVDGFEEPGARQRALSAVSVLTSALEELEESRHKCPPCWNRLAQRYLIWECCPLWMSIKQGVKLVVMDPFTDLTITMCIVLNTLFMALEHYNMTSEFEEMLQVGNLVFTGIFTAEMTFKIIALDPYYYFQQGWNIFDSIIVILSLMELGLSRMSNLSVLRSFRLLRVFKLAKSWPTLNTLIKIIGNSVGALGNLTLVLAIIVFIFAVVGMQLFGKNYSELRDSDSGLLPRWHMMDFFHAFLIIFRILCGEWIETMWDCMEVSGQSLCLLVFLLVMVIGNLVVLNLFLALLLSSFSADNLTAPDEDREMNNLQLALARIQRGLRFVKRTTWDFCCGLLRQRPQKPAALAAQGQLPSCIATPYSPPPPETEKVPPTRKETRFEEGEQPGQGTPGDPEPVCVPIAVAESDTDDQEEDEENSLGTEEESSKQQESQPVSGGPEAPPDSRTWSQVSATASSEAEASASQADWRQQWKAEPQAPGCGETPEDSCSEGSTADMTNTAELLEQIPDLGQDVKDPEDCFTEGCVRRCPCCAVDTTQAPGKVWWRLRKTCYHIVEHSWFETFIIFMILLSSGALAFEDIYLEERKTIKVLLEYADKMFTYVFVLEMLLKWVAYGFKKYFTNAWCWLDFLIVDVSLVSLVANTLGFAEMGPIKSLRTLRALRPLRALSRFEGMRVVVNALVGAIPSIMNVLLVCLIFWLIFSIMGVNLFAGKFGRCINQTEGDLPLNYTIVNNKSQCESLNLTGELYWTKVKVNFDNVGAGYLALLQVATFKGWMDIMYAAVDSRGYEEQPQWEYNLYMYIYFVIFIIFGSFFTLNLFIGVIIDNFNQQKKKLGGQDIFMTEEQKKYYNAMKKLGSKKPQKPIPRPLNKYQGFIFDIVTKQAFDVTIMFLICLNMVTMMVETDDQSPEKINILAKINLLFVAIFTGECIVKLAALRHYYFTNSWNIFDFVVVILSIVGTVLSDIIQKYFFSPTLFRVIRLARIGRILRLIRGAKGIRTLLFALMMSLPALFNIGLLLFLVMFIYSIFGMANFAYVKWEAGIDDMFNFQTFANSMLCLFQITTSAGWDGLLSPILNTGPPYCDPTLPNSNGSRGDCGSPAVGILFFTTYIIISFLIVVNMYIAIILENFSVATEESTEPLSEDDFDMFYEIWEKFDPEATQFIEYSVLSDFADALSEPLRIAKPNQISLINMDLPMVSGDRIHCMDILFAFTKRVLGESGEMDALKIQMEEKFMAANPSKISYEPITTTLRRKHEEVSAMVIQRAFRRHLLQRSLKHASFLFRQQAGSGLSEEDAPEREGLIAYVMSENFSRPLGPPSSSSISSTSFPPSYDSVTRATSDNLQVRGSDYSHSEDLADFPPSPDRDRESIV
T2 sequence (Q15858 whole entry): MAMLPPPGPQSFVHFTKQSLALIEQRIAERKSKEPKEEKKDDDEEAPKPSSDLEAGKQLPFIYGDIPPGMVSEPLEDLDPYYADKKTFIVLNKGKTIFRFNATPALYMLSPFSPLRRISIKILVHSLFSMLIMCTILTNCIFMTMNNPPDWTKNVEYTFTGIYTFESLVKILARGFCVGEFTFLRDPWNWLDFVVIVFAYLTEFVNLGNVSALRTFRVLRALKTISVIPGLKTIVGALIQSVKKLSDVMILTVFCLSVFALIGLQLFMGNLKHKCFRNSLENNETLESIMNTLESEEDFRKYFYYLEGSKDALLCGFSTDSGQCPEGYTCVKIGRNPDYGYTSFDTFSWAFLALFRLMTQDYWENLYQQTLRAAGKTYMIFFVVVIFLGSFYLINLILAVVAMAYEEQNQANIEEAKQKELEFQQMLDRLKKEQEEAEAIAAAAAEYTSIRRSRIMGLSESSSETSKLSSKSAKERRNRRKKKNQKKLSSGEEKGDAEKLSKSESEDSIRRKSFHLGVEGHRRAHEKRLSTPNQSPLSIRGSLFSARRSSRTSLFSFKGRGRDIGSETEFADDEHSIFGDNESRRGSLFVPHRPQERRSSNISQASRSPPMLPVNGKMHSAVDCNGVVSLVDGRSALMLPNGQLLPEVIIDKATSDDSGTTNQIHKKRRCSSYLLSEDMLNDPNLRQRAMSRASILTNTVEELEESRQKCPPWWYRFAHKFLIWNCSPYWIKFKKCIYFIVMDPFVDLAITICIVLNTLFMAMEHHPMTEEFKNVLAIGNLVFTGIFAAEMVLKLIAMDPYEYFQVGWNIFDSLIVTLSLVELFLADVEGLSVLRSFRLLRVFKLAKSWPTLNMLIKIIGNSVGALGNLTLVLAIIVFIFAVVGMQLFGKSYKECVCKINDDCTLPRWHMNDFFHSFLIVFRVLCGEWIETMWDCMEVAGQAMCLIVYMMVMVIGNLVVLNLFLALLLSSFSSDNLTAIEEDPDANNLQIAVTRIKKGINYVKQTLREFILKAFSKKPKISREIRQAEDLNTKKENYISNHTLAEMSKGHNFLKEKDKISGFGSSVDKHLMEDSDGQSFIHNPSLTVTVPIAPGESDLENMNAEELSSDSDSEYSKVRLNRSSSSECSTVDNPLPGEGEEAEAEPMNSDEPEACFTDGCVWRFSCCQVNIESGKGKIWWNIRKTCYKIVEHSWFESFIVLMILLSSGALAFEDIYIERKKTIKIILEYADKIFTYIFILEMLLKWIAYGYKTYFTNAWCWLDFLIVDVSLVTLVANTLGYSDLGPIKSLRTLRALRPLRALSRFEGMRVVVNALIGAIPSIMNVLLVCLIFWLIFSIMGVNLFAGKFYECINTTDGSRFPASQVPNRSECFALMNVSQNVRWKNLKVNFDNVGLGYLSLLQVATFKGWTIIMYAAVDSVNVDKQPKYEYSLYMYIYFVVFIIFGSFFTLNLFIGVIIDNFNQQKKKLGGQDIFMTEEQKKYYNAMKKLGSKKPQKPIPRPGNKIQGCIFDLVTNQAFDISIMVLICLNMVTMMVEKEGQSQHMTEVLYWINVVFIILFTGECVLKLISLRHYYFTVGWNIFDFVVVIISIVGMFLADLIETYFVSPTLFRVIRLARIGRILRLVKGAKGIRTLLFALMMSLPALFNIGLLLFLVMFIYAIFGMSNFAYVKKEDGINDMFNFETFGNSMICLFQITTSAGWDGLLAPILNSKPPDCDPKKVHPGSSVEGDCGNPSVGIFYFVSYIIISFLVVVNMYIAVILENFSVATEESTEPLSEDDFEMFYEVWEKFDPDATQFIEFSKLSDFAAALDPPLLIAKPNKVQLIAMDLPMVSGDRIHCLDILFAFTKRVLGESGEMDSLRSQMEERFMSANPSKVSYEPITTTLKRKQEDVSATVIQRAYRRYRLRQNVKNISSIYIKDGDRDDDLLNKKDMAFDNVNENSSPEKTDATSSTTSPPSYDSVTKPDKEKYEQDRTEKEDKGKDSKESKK

SMILES	IC50 [1]	IC50 [2]	IC50 [3]	IC50 [4]
CC[C@H](C)[C@@H]1NC(=O)[C@@H]2CSSC[C@@H]3NC(=O)[C@H](C(C)C)NC(=O)[C@H](CC(C)C)NC(=O)[C@H](CC(N)=O)NC(=O)[C@@H]4CCCN4C(=O)[C@H](CCCNC(N)=O)NC(=O)[C@H](CSSC[C@H](NC(=O)[C@@H](N)CC(=O)O)C(=O)N[C@@H](CC(C)C)C(=O)NCC(=O)N[C@@H](Cc4ccccc4)C(=O)N[C@@H](CCSC)C(=O)N[C@@H](CCCNC(=N)N)C(=O)N[C@@H](CCCCN)C(=O)N2)NC(=O)[C@H](CSSC[C@@H](C(=O)N[C@@H](CCCCN)C(=O)N[C@@H](Cc2ccc(O)cc2)C(=O)N[C@H](C(=O)N[C@@H](Cc2ccccc2)C(N)=O)C(C)C)NC(=O)[C@H](Cc2c[nH]c4ccccc24)NC(=O)[C@H](CCCCN)NC(=O)[C@H](Cc2cnc[nH]2)NC(=O)[C@H]([C@@H](C)O)NC(=O)[C@H](CCCNC(=N)N)NC(=O)[C@H](CO)NC3=O)NC(=O)[C@H](CCCCN)NC(=O)[C@H](CC(=O)O)NC(=O)[C@H](CC(N)=O)NC(=O)[C@H](CC(=O)O)NC(=O)[C@@H]2CCCN2C1=O	> 10000 nM	> 5000 nM	1.9 nM	180 nM
CC[C@H](C)[C@@H]1NC(=O)[C@@H]2CSSC[C@@H]3NC(=O)[C@H](C(C)C)NC(=O)[C@H](CC(C)C)NC(=O)[C@H](CC(N)=O)NC(=O)[C@@H]4CCCN4C(=O)[C@H](CCCCN)NC(=O)[C@H](CSSC[C@H](NC(=O)[C@@H](N)CC(=O)O)C(=O)N[C@@H](CC(C)C)C(=O)NCC(=O)N[C@@H](Cc4ccccc4)C(=O)N[C@@H](CCSC)C(=O)N[C@@H](CCCNC(=N)N)C(=O)N[C@@H](CCCCN)C(=O)N2)NC(=O)[C@H](CSSC[C@@H](C(=O)N[C@@H](CCCCN)C(=O)N[C@@H](Cc2ccc(O)cc2)C(=O)N[C@H](C(=O)N[C@@H](Cc2ccccc2)C(N)=O)C(C)C)NC(=O)[C@H](Cc2c[nH]c4ccccc24)NC(=O)[C@H](CCCCN)NC(=O)[C@H](Cc2cnc[nH]2)NC(=O)[C@H]([C@@H](C)O)NC(=O)[C@H](CCCNC(=N)N)NC(=O)[C@H](CO)NC3=O)NC(=O)[C@H](CCCCN)NC(=O)[C@H](CC(=O)O)NC(=O)[C@H](CC(N)=O)NC(=O)[C@H](CC(=O)O)NC(=O)[C@@H]2CCCN2C1=O (H-DCLGFMRKCIPDNDKCCKPNLVCSRTHKWCKYVF-NH2; disulfide 2-17, 9-23, 16-30)	15900 nM	> 5000 nM	1.6 nM	360 nM
CC[C@H](C)[C@@H]1NC(=O)[C@@H]2CSSC[C@@H]3NC(=O)[C@H](C(C)C)NC(=O)[C@H](CC(C)C)NC(=O)[C@H](CC(N)=O)NC(=O)[C@@H]4CCCN4C(=O)[C@H](Cc4ccccn4)NC(=O)[C@H](CSSC[C@H](NC(=O)[C@@H](N)CC(=O)O)C(=O)N[C@@H](CC(C)C)C(=O)NCC(=O)N[C@@H](Cc4ccccc4)C(=O)N[C@@H](CCSC)C(=O)N[C@@H](CCCNC(=N)N)C(=O)N[C@@H](CCCCN)C(=O)N2)NC(=O)[C@H](CSSC[C@@H](C(=O)N[C@@H](CCCCN)C(=O)N[C@@H](Cc2ccc(O)cc2)C(=O)N[C@H](C(=O)N[C@@H](Cc2ccccc2)C(N)=O)C(C)C)NC(=O)[C@H](Cc2c[nH]c4ccccc24)NC(=O)[C@H](CCCCN)NC(=O)[C@H](Cc2cnc[nH]2)NC(=O)[C@H]([C@@H](C)O)NC(=O)[C@H](CCCNC(=N)N)NC(=O)[C@H](CO)NC3=O)NC(=O)[C@H](CCCCN)NC(=O)[C@H](CC(=O)O)NC(=O)[C@H](CC(N)=O)NC(=O)[C@H](CC(=O)O)NC(=O)[C@@H]2CCCN2C1=O (H-DCLGFMRKCIPDNDKCC[2Pal]PNLVCSRTHKWCKYVF-NH2; disulfide 2-17, 9-23, 16-30)	13100 nM	> 5000 nM	4 nM	300 nM
CC[C@H](C)[C@@H]1NC(=O)[C@@H]2CSSC[C@@H]3NC(=O)[C@H](C(C)C)NC(=O)[C@H](CC(C)C)NC(=O)[C@H](CC(N)=O)NC(=O)[C@@H]4CCCN4C(=O)[C@H](Cc4cc5ccccc5[nH]4)NC(=O)[C@H](CSSC[C@H](NC(=O)[C@@H](N)CC(=O)O)C(=O)N[C@@H](CC(C)C)C(=O)NCC(=O)N[C@@H](Cc4ccccc4)C(=O)N[C@@H](CCSC)C(=O)N[C@@H](CCCNC(=N)N)C(=O)N[C@@H](CCCCN)C(=O)N2)NC(=O)[C@H](CSSC[C@@H](C(=O)N[C@@H](CCCCN)C(=O)N[C@@H](Cc2ccc(O)cc2)C(=O)N[C@H](C(=O)N[C@@H](Cc2ccccc2)C(N)=O)C(C)C)NC(=O)[C@H](Cc2c[nH]c4ccccc24)NC(=O)[C@H](CCCCN)NC(=O)[C@H](Cc2cnc[nH]2)NC(=O)[C@H]([C@@H](C)O)NC(=O)[C@H](CCCNC(=N)N)NC(=O)[C@H](CO)NC3=O)NC(=O)[C@H](CCCCN)NC(=O)[C@H](CC(=O)O)NC(=O)[C@H](CC(N)=O)NC(=O)[C@H](CC(=O)O)NC(=O)[C@@H]2CCCN2C1=O (H-DCLGFMRKCIPDNDKCC[Ala(indol-2-yl)]PNLVCSRTHKWCKYVF-NH2; disulfide 2-17, 9-23, 16-30)	> 10000 nM	> 5000 nM	18 nM	180 nM
